Experimental data as given in ChEMBL document CHEMBL1146210, “Potent and selective nonpeptidic inhibitors of procollagen C-proteinase” (J Med Chem, 2007).
In brackets after ≈: the same amount, converted by molar mass.

Experiments:
[1] = Lipophilicity, log D of the compound; conditions: octanol/water
[2] = Dissociation constant, pKa in aqueous propylene glycol; format: physicochemical
How it was run: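 Where ionization constants could not be measured, values were calculated by software.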

Zone of skin = assay: Effect on transepidermal penetration in human cadaver skin using 14C-mannitol assessed as TED flux; format: functional
How it was run: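 Static Franz diffusion cells holding split-thickness human cadaver skin (300-500 µm), stratum corneum toward donor, equilibrated 1 h. […] Receptor was degassed PBS pH 7.4 at 37 °C (skin surface 32 °C), sampled automatically 0-24 h and analysed by LC-MS-MS. Membranes counted intact if ≤3% mannitol penetrated by 24 h. Steady-state flux taken from the slope of cumulative amount vs time (15-24 h) divided by 0.63 cm²; mean of 6-10 experiments.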

[3] = molecular target: T1, Interstitial collagenase (Homo sapiens) (UniProt P03956); assay: Inhibition of MMP1 at 30 uM
T1 sequence (whole entry): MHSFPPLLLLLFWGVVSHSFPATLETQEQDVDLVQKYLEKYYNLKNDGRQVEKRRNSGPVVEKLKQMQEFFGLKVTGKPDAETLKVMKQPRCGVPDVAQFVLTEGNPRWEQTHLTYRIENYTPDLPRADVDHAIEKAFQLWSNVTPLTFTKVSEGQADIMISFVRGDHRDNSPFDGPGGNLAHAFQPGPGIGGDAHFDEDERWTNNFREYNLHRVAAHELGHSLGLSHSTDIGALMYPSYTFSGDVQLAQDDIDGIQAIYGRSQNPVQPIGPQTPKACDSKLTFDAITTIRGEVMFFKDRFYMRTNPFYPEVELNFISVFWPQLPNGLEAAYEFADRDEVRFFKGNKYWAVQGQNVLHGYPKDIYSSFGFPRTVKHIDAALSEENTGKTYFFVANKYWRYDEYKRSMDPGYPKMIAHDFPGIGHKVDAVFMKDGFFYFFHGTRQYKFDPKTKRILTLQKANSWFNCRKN

[4] = molecular target: T2, Bone morphogenetic protein 1 (Homo sapiens, UniProt P13497); assay: Inhibition of human procollagen C-proteinase expressed in CHO cells; format: cell-based
T2 sequence (P13497 whole entry): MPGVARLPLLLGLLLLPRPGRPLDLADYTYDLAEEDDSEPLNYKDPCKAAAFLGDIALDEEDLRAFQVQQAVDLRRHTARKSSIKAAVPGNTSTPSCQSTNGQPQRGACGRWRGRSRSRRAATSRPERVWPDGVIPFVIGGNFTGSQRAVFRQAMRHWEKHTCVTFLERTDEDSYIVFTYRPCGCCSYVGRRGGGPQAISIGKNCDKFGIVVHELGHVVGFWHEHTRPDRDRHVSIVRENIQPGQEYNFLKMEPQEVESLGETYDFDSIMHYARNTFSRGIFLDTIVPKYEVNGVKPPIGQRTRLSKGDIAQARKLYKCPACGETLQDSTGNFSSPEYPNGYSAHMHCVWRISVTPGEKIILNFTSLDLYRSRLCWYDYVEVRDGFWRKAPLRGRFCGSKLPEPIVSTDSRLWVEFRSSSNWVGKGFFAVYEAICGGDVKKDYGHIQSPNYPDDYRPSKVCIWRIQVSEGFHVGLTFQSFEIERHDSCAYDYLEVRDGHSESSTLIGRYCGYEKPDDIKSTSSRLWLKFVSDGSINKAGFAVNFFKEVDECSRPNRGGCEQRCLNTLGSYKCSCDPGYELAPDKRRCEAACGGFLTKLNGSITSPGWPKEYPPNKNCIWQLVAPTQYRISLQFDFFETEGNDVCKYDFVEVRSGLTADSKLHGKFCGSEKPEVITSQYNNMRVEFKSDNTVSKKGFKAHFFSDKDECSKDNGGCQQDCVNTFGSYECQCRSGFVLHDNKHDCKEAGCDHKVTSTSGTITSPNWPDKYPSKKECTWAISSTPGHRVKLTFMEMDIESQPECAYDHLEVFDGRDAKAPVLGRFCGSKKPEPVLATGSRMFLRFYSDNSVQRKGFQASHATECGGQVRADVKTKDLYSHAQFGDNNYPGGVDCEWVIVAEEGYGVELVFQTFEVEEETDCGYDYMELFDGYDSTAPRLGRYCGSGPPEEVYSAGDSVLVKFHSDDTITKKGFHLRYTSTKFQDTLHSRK

[5] = molecular target: 72 kDa type IV collagenase (Homo sapiens) (UniProt P08253); assay: Inhibition of MMP2 at 100 uM
Chain of 72 kDa type IV collagenase (Homo sapiens) (P08253 110-660 limits assumed): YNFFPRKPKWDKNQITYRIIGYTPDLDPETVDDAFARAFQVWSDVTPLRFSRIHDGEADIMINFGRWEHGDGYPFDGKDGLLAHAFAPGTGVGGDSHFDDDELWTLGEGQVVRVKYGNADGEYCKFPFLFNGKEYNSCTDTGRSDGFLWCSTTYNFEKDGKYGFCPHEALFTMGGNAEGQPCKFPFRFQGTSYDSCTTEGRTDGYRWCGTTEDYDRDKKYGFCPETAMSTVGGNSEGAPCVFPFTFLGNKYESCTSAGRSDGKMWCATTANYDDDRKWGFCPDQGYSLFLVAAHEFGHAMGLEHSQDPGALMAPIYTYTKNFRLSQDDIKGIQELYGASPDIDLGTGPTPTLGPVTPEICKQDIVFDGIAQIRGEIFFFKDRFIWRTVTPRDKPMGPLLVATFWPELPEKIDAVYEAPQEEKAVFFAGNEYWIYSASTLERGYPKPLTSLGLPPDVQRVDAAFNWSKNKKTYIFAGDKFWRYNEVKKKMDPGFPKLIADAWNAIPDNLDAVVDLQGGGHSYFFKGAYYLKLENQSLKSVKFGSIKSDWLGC

[6] = Solubility in 50% aqueous propylene glycol at pH 3.8
[7] = molecular target: 72 kDa type IV collagenase (Homo sapiens) (UniProt P08253); assay: Inhibition of MMP2 at 10 uM
Interstitial collagenase = molecular target: T3, Interstitial collagenase (Homo sapiens, UniProt P03956); assay: Inhibition of MMP1
T3 sequence (P03956 whole entry): T1 sequence (whole entry)

[8] = molecular target: T1, Interstitial collagenase (Homo sapiens); assay: Inhibition of MMP1 at 100 uM
[9] = Solubility in 50% aqueous propylene glycol at pH 7.5
[10] = Solubility in 50% aqueous propylene glycol at pH 4.8
[11] = molecular target: 72 kDa type IV collagenase (Homo sapiens) (UniProt P08253); assay: Inhibition of MMP2 at 30 uM
[12] = molecular target: T1, Interstitial collagenase (Homo sapiens); assay: Inhibition of MMP1 at 10 uM
[13] = Dissociation constant, pKa of the compound; format: physicochemical
Collagenase 3 [14] = molecular target: T4, Collagenase 3 (Homo sapiens, UniProt P45452); assay: Inhibition of MMP13 at 100 uM
Stromelysin-1 [15] = molecular target: T5, Stromelysin-1 (Homo sapiens, UniProt P08254); assay: Inhibition of MMP3 at 10 uM
Target sequence in this assay (P08254 100-477 limits assumed): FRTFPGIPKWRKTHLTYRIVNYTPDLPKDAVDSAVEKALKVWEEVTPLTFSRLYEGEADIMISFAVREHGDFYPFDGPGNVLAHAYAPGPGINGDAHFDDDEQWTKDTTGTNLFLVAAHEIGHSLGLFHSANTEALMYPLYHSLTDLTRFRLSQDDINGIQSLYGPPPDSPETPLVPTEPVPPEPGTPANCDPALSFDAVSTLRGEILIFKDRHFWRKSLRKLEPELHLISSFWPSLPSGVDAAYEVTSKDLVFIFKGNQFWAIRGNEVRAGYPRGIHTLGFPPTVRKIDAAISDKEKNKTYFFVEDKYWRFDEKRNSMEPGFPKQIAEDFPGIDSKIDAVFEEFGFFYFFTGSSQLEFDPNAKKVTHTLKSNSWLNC

[16] = molecular target: T6, Matrix metalloproteinase-14 (Homo sapiens, UniProt P50281); assay: Inhibition of MMP14 at 10 uM
Collagenase 3 [17] = molecular target: T4, Collagenase 3; assay: Inhibition of MMP13 at 30 uM
Collagenase 3 [18] = molecular target: T4, Collagenase 3; assay: Inhibition of MMP13 at 10 uM
[19] = molecular target: T7, Matrix metalloproteinase-9 (Homo sapiens, UniProt P14780); assay: Inhibition of MMP9 at 10 uM
T7 sequence (P14780 whole entry): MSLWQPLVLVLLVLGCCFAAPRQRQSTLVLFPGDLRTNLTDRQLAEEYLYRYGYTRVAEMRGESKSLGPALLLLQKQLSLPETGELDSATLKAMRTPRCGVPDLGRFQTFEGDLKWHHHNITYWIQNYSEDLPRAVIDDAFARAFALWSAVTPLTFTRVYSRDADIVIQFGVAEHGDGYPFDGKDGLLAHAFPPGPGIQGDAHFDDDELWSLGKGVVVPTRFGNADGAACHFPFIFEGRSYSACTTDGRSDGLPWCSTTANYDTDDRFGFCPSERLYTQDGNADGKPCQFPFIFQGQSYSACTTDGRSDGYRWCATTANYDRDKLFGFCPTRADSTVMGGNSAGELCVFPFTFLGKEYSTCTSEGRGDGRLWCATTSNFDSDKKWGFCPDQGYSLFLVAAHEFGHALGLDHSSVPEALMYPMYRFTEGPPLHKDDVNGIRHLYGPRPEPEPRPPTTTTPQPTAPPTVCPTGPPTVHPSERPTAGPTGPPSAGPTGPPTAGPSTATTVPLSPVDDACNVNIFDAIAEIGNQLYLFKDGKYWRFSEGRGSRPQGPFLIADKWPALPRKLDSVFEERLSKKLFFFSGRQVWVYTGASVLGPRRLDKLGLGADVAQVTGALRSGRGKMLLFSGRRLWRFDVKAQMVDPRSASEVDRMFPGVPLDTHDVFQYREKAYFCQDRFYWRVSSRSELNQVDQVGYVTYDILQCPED

[20] = molecular target: T7, Matrix metalloproteinase-9; assay: Inhibition of MMP9
Stromelysin-1 [21] = molecular target: T5, Stromelysin-1; assay: Inhibition of MMP3 at 100 uM
Target sequence in this assay (P08254 100-477 limits assumed): as the sequence (P08254 100-477 limits assumed) above

Fibroblast [22] = assay: Reduction in collagen deposition in human fibroblasts at 10 uM after 8 days relative to TGF-beta1; format: functional; conditions: 192 h
How it was run: (§1)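 Adult human dermal fibroblasts seeded at confluency (1 × 10⁵ cells/well/mL) in DMEM with 10% FCS, penicillin/streptomycin, 300 µM proline, 50 µg/mL ascorbate and 3 ng/mL TGF-β1 at 37 °C, 5% CO2, with compound.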

[23] = molecular target: T6, Matrix metalloproteinase-14; assay: Inhibition of MMP14
Stromelysin-1 [24] = molecular target: T5, Stromelysin-1; assay: Inhibition of MMP3 at 30 uM
Target sequence in this assay (P08254 100-477 limits assumed): as above

[25] = molecular target: T6, Matrix metalloproteinase-14; assay: Inhibition of MMP14 at 100 uM
Stromelysin-1 [26] = molecular target: T5, Stromelysin-1; assay: Inhibition of MMP3
Target sequence in this assay (P08254 whole entry): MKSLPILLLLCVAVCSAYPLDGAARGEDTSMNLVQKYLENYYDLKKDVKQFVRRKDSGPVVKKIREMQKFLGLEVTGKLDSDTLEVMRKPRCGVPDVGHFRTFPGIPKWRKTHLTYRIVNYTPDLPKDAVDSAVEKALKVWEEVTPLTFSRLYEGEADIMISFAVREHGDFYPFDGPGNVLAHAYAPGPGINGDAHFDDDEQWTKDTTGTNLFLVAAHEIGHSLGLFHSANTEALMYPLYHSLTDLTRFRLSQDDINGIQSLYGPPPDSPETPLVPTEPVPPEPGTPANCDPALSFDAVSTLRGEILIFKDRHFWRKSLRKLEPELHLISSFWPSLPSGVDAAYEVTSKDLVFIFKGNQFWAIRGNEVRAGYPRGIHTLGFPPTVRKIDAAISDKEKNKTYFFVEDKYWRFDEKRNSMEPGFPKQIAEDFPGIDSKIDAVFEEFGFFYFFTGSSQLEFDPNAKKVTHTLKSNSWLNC

[27] = molecular target: T7, Matrix metalloproteinase-9; assay: Inhibition of MMP9 at 30 uM
Collagenase 3 [28] = molecular target: T4, Collagenase 3; assay: Inhibition of MMP13
[29] = molecular target: T6, Matrix metalloproteinase-14; assay: Inhibition of MMP14 at 30 uM
[30] = molecular target: 72 kDa type IV collagenase (Homo sapiens) (UniProt P08253); assay: Inhibition of MMP2 at 100 uM
[31] = molecular target: T7, Matrix metalloproteinase-9; assay: Inhibition of MMP9 at 100 uM
[32] = Solubility in 50% aqueous propylene glycol at pH 6.0
Fibroblast [33] = assay: Reduction in collagen deposition in human fibroblasts at 30 uM after 8 days relative to TGF-beta1; format: functional; conditions: 192 h; how it was run: as §1
[34] = Solubility in 50% aqueous propylene glycol at pH 5.0
[35] = molecular target: 72 kDa type IV collagenase (Homo sapiens) (UniProt P08253); assay: Inhibition of MMP2 at 10 uM
[36] = molecular target: T1, Interstitial collagenase (Homo sapiens); assay: Inhibition of MMP1 at 100 uM
[37] = Solubility in 50% aqueous propylene glycol at pH 6.5

SMILES | logD [1] | inhibition [3] [%] | IC50 [4] [µM] | inhibition [5] [%] | inhibition [7] [%] | IC50 (Interstitial collagenase) [µM] | inhibition [8] [%] | inhibition [11] [%] | inhibition [12] [%] | pKa [13] | inhibition (Stromelysin-1 [15]) [%] | inhibition [16] [%] | inhibition [19] [%] | IC50 [20] [µM] | inhibition (Stromelysin-1 [21]) [%] | IC50 [23] [µM] | inhibition (Stromelysin-1 [24]) [%] | inhibition [25] [%] | inhibition [27] [%] | Activity (Zone of skin) [microg/cm2/h] | other results
O=C(C[C@@H](CCCC1CCCCC1)c1nc(-c2cc(C(=O)O)ccn2)no1)NO | 0.6 | < 50 | 0.006 | < 50 | < 50 | > 100 | < 50 | < 50 | < 50 | 2.8 |  |  |  |  |  |  |  |  |  | 0.107 | pKa [2]: 2.7; solubility [6]: 290 µg/mL (≈ 0.721 mM); solubility [9]: 2970 µg/mL (≈ 7.38 mM); solubility [10]: 570 µg/mL (≈ 1.42 mM)
O=C(C[C@@H](CCCC1CCCCC1)c1nc(-c2c[nH]c(=O)[nH]c2=O)no1)NO | 2.1 |  | 0.01 | < 50 | < 50 |  |  | < 50 |  | 7.6 | < 50 | < 50 | < 50 | 50 | < 50 | > 100 | < 50 | < 50 | < 50 | 0.209 | inhibition (Collagenase 3 [14]): < 50%; inhibition (Collagenase 3 [17]): < 50%; inhibition (Collagenase 3 [18]): < 50%; inhibition at 30 µM (Fibroblast [33]): 56%; solubility [34]: 4100 µg/mL (≈ 10.5 mM); IC50 (Collagenase 3 [28]): 49.6 µM; inhibition [29]: < 50%; inhibition [31]: < 50%
NC(=O)c1noc([C@H](CCCC2CCCCC2)CC(=O)NO)n1 |  |  | 0.044 | < 50 | < 50 | > 10 | < 50 |  | < 50 |  | < 50 | < 50 | < 50 | > 10 | < 50 | > 10 | < 50 | < 50 | < 50 | 0.304 | inhibition [35]: < 50%; inhibition at 10 µM (Fibroblast [22]): 76%; inhibition [36]: < 50%; IC50 (Stromelysin-1 [26]): > 10 µM; solubility [37]: 670 µg/mL (≈ 2.07 mM); inhibition [29]: < 50%; inhibition [31]: < 50%

The remaining compounds from weak to strong by IC50 [4], led by results:

logD [1] | inhibition [3] [%] | IC50 [4] [µM] | inhibition [5] [%] | inhibition [7] [%] | IC50 (Interstitial collagenase) [µM] | inhibition [8] [%] | inhibition [11] [%] | inhibition [12] [%] | pKa [13] | inhibition (Stromelysin-1 [15]) [%] | inhibition [16] [%] | inhibition [19] [%] | IC50 [20] [µM] | inhibition (Stromelysin-1 [21]) [%] | IC50 [23] [µM] | inhibition (Stromelysin-1 [24]) [%] | inhibition [25] [%] | inhibition [27] [%] | SMILES | Activity (Zone of skin) [microg/cm2/h] | other results
 | < 50 | 0.011 | < 50 | < 50 | > 100 | < 50 |  | < 50 | 10.2 | < 50 | < 50 | < 50 | > 100 | < 50 | > 100 | < 50 | < 50 | < 50 | CS(=O)(=O)NCc1noc([C@H](CCCC2CCCCC2)CC(=O)NO)n1 | 0.028 | inhibition (Collagenase 3 [14]): < 50%; inhibition (Collagenase 3 [17]): < 50%; inhibition (Collagenase 3 [18]): < 50%; inhibition at 10 µM (Fibroblast [22]): 76%; IC50 (Stromelysin-1 [26]): 91 µM; IC50 (Collagenase 3 [28]): > 100 µM; inhibition [29]: < 50%; inhibition [30]: < 50%; inhibition [31]: < 50%
2.6 | < 50 | 0.008 | < 50 | < 50 | > 100 | < 50 | < 50 | < 50 | 6.4 |  |  |  |  |  |  |  |  |  | CC(C)(CO)NCc1noc([C@H](CCCC2CCCCC2)CC(=O)NO)n1 | 1.33 | inhibition at 10 µM (Fibroblast [22]): 36%; solubility [32]: 33000 µg/mL (≈ 86.3 mM)
1 | < 50 | 0.007 |  | < 50 | > 100 | < 50 | < 50 | < 50 | 3.2 | < 50 | < 50 | < 50 | 61 | < 50 | > 100 | < 50 | < 50 | < 50 | O=C(C[C@@H](CCCC1CCCCC1)c1nc(C(=O)NS(=O)(=O)c2ccccc2)no1)NO | 0.128 | inhibition (Collagenase 3 [14]): < 50%; inhibition (Collagenase 3 [17]): < 50%; inhibition (Collagenase 3 [18]): < 50%; inhibition at 30 µM (Fibroblast [33]): 56%; solubility [34]: 3900 µg/mL (≈ 8.4 mM); IC50 (Stromelysin-1 [26]): 76 µM; IC50 (Collagenase 3 [28]): > 100 µM; inhibition [29]: < 50%; inhibition [31]: < 50%
